Measurements reported in ChEMBL document CHEMBL1124758, “Renin inhibitory peptides. A beta-aspartyl residue as a replacement for the histidyl residue at the P-2 site” (J Med Chem, 1990).
pIC50: −log10 of the molar value.

What follows are molecules tested against T1, Renin (Homo sapiens, UniProt P00797) (assay: Inhibition of human plasma renin at pH 6).
T1 sequence (P00797 whole entry): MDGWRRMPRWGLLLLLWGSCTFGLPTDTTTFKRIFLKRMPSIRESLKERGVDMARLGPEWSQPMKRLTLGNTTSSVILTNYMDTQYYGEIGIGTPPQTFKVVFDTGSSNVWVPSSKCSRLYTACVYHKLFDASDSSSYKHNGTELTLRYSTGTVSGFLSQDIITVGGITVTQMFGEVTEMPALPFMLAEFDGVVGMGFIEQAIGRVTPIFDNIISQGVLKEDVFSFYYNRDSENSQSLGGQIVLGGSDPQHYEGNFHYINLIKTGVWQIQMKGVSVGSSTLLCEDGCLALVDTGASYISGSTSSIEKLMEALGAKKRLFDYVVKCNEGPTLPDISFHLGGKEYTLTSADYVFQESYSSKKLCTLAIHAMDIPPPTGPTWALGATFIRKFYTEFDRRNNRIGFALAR
Format: cell-free
Procedure, shortened: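 Human plasma incubated with phenylmethanesulfonyl fluoride and maleate buffer (pH 6.0) plus peptide in 1% Tween 80/water vehicle, 90 min at 37 °C, for angiotensin I generation. Angiotensin I measured by radioimmunoassay kit. Percent inhibition from plasma renin activity versus control tubes. IC50 estimated from semilog plot of three or four peptide concentrations.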

SMILES | pIC50
CC[C@@H](C)[C@H](NC(=O)[C@@H](CC(O)[C@H](CC1CCCCC1)NC(=O)[C@@H](CC(=O)O)NC(=O)Cc1ccccc1)C(C)C)C(=O)N(C)c1ccccn1 (some centres undefined) | 8.70
CC[C@@H](C)[C@H](NC(=O)[C@@H](CC(O)[C@H](CC1CCCCC1)NC(=O)[C@@H](CC(=O)O)NC(=O)COc1ccccc1)C(C)C)C(=O)N(C)c1ccccn1 (some centres undefined) | 9.47
CC[C@@H](C)[C@H](NC(=O)[C@@H](CC(O)[C@H](CC(C)C)NC(=O)[C@H](Cc1c[nH]cn1)NC(=O)COc1ccccc1)C(C)C)C(=O)N(C)c1ccccn1 (some centres undefined) | 8.07
CC[C@@H](C)CNC(=O)[C@@H](NC(O)[C@@H](CC(=O)[C@H](CC(=O)O)NC(=O)COc1ccccc1)CC1CCCCC1)C(C)C (some centres undefined) | 8.28
CC[C@@H](C)CNC(=O)[C@@H](CC(O)[C@H](CC(C)C)NC(=O)C(C(=O)COc1ccccc1)C(O)C(=O)O)C(C)C (some centres undefined) | 8.66
CC[C@@H](C)CNC(=O)[C@@H](CC(O)[C@H](CC(C)C)NC(=O)C(C(=O)Cc1ccccc1)C(O)C(=O)O)C(C)C (some centres undefined) | 8.22
CC[C@@H](C)[C@H](NC(=O)[C@@H](CC(O)[C@H](CC(C)C)NC(=O)[C@H](Cc1c[nH]cn1)NC(=O)Cc1ccccc1)C(C)C)C(=O)N(C)c1ccccn1 (some centres undefined) | 6.66
CC[C@@H](C)[C@H](NC(=O)[C@@H](CC(O)[C@H](CC(C)C)NC(=O)C(C(=O)COc1ccccc1)C(O)C(=O)O)C(C)C)C(=O)N(C)c1ccccn1 (some centres undefined) | 9.15
CC[C@@H](C)CNC(=O)[C@@H](CC(O)[C@H](CC1CCCCC1)NC(=O)C(C(=O)COc1ccccc1)C(O)C(=O)O)C(C)C (some centres undefined) | 8.44
CC[C@@H](C)[C@H](NC(=O)[C@@H](CC(O)[C@H](CC(C)C)NC(=O)C(C(=O)Cc1ccccc1)C(O)C(=O)O)C(C)C)C(=O)N(C)c1ccccn1 (some centres undefined) | 8.92
CC[C@@H](C)[C@H](NC(=O)[C@@H](CC(O)[C@H](CC(C)C)NC(=O)[C@@H](CC(=O)O)NC(=O)COc1ccccc1)C(C)C)C(=O)N(C)c1ccccn1 (some centres undefined) | 8.72
CC[C@@H](C)CNC(=O)[C@@H](CC(O)[C@H](CC(C)C)NC(=O)[C@@H](CC(=O)O)NC(=O)COc1ccccc1)C(C)C (some centres undefined) | 7.70
CC[C@@H](C)[C@H](NC(=O)[C@@H](CC(O)[C@H](CC(C)C)NC(=O)[C@@H](CC(=O)O)NC(=O)Cc1ccccc1)C(C)C)C(=O)N(C)c1ccccn1 (some centres undefined) | 8.46
CC[C@@H](C)[C@H](NC(=O)[C@@H](CC(O)[C@H](CC(C)C)NC(=O)C(CC(=O)O)NC(=O)Cc1ccccc1)C(C)C)C(=O)N(C)c1ccccn1 (stereo in doubt) | 7.77
